According to ChEMBL document CHEMBL1157677, “Silicon switch approach in TRPV1 antagonist MK-056 and its analogues” (Bioorg Med Chem, 2010):

How the values were obtained:
[1] = target: T1, Transient receptor potential cation channel subfamily V member 1 (Rattus norvegicus, UniProt O35433); test: Antagonist activity at TRPV1 in Sprague-Dawley rat DRG neuron assessed as reduction of capsaicin-stimulated intracellular 45Ca2+ influx by scintillation counting; type: functional, cell-based
Outline: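 Neonatal rat spinal DRG neurons, dissociated with collagenase then trypsin (30 min each, 37 °C), cultured 3 days in horse-serum DME/F12 with C6-glioma-conditioned medium. Neurons were given ⁴⁵Ca²⁺ plus capsaicin with compound for 10 min at room temperature in HEPES (10 mM, pH 7.4) Ca/Mg-free HBSS, then washed and dried.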

[2] = target: T1, Transient receptor potential cation channel subfamily V member 1; test: Agonist activity at TRPV1 in Sprague-Dawley rat DRG neuron assessed as intracellular 45Ca2+ influx by scintillation counting; type: functional, cell-based
[3] = target: Transient receptor potential cation channel subfamily V member 1 (Rattus norvegicus) (UniProt O35433); test: Ratio of compound IC50 to SC-0030 IC50 for TRPV1 in Sprague-Dawley rat DRG neuron
[4] = target: Transient receptor potential cation channel subfamily V member 1 (Rattus norvegicus) (UniProt O35433); test: Ratio of compound IC50 to ATC-120 IC50 for TRPV1 in Sprague-Dawley rat DRG neuron

T1 sequence (O35433 whole entry): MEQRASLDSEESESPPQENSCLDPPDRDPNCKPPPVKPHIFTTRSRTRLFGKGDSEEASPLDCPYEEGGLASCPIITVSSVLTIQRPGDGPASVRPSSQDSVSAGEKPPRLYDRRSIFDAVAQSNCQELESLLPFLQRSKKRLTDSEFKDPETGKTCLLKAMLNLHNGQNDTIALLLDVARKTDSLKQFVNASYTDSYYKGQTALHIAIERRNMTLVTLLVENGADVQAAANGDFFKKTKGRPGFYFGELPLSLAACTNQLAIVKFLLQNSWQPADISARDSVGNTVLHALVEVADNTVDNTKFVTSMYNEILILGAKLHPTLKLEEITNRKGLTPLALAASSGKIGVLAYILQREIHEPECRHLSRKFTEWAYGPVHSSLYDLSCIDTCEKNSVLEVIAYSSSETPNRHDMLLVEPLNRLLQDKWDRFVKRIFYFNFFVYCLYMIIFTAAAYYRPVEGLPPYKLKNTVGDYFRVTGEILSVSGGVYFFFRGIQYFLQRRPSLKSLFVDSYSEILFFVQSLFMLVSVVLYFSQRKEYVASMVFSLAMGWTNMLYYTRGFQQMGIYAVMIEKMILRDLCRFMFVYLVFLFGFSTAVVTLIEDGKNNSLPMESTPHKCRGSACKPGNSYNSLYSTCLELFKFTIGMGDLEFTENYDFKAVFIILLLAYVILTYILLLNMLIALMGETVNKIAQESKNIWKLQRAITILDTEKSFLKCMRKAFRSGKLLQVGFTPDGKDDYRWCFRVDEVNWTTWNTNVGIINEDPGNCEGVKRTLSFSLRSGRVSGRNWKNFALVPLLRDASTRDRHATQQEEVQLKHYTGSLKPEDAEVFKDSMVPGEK
Sequence of Transient receptor potential cation channel subfamily V member 1 (Rattus norvegicus) (O35433 whole entry): as above

| Structure (SMILES) | IC50 [1] | EC50 [2] | Ratio IC50 [3] | Ratio IC50 [4] |
| --- | --- | --- | --- | --- |
| CC[Si](C)(C)c1ccc(CNC(=S)NCc2ccc(NS(C)(=O)=O)cc2)cc1 | 1.2 µM | > 100 µM | – | – |
| CC[Si](C)(C)c1ccc(CNC(=S)N[C@H](C)c2ccc(NS(C)(=O)=O)cc2)cc1 | 0.67 µM | > 100 µM | – | – |
| CC[Si](CC)(CC)c1ccc(CNC(=S)N[C@H](C)c2ccc(NS(C)(=O)=O)cc2)cc1 | 1.5 µM | > 100 µM | – | – |
| CC[Si](CC)(CC)c1ccc(CNC(=S)NCc2ccc(NS(C)(=O)=O)cc2)cc1 | 3.1 µM | > 100 µM | – | – |
| C[C@@H](NC(=S)NCc1ccc([Si](C)(C)C)cc1)c1ccc(NS(C)(=O)=O)cc1 | 0.21 µM | > 100 µM | 4 | 4 |

These reach a lower IC50 [1]. Values come first.

| IC50 [1] | EC50 [2] | Ratio IC50 [3] | Ratio IC50 [4] | Structure (SMILES) |
| --- | --- | --- | --- | --- |
| 0.16 µM | > 100 µM | 4 | 4 | C[Si](C)(C)c1ccc(CNC(=S)NCc2ccc(NS(C)(=O)=O)c(F)c2)cc1 |
| 0.15 µM | > 100 µM | – | – | C[Si](C)(C)c1ccc(CNC(=S)NCc2ccc(NS(C)(=O)=O)cc2)cc1 |
| 0.05 µM | > 100 µM | – | – | C[C@@H](NC(=S)NCc1ccc(C(C)(C)C)cc1)c1ccc(NS(C)(=O)=O)cc1 |
| 0.04 µM | > 100 µM | – | – | CC(C)(C)c1ccc(CNC(=S)NCc2ccc(NS(C)(=O)=O)c(F)c2)cc1 |
